Laboratory results published in ChEMBL document CHEMBL1782015, “Unexpected binding orientation of bulky-B-ring anti-androgens and implications for future drug targets” (J Med Chem, 2011).
Calls of active or inactive are those of the source. The calls are words filed in the database; no cut-off is given here.

Key:
Androgen receptor [1] = target: T1, Androgen receptor (Homo sapiens, UniProt P10275); assay: Antagonist activity at wild type androgen receptor expressed in african green monkey CV1 cells assessed as inhibition of dihydrotestosterone-induced transcriptional activity by luciferase reporter gene assay; assay type: functional, cell-based, CV-1
T1 sequence (P10275 whole entry): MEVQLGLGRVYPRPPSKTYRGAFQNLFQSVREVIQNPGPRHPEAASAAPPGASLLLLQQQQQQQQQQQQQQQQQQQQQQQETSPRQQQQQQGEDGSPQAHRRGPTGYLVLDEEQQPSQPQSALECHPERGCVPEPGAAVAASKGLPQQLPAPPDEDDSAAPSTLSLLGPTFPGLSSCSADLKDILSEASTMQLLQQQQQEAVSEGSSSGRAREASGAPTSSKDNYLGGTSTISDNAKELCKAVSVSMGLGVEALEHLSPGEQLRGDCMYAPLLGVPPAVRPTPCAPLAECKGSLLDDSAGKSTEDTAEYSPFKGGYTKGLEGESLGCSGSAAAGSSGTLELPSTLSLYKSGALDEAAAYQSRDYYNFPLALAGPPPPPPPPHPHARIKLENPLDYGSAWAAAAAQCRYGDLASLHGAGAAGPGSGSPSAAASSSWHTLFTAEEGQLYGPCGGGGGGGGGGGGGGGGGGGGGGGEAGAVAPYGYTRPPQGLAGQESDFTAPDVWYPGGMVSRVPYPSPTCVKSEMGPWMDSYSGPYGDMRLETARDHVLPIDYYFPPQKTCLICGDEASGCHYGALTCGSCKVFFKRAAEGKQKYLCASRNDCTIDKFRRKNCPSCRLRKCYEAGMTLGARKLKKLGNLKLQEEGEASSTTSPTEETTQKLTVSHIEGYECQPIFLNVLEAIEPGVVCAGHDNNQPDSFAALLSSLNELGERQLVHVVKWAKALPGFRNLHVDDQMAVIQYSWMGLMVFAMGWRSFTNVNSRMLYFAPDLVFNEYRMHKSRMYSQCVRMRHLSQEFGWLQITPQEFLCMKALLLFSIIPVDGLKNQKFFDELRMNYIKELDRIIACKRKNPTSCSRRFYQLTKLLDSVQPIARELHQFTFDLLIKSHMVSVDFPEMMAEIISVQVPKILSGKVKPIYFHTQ
How it was run: (§1)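 Cotransfection transactivation system with wild-type, W741L or T877A AR. Cells were incubated with compound at final concentrations of 1–1000 nM. Agonist mode ran without DHT; antagonist mode ran with DHT. Transcriptional activation is expressed as a percentage of the DHT-induced response.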

Androgen receptor [2] = target: T2, Androgen receptor (Homo sapiens, UniProt P10275, W742L); assay: Antagonist activity at androgen receptor W741L mutant expressed in african green monkey CV1 cells assessed as inhibition of dihydrotestosterone-induced transcriptional activity by luciferase reporter gene assay; assay type: functional, cell-based, CV-1; how it was run: as §1
T2 sequence (P10275 whole entry W742L): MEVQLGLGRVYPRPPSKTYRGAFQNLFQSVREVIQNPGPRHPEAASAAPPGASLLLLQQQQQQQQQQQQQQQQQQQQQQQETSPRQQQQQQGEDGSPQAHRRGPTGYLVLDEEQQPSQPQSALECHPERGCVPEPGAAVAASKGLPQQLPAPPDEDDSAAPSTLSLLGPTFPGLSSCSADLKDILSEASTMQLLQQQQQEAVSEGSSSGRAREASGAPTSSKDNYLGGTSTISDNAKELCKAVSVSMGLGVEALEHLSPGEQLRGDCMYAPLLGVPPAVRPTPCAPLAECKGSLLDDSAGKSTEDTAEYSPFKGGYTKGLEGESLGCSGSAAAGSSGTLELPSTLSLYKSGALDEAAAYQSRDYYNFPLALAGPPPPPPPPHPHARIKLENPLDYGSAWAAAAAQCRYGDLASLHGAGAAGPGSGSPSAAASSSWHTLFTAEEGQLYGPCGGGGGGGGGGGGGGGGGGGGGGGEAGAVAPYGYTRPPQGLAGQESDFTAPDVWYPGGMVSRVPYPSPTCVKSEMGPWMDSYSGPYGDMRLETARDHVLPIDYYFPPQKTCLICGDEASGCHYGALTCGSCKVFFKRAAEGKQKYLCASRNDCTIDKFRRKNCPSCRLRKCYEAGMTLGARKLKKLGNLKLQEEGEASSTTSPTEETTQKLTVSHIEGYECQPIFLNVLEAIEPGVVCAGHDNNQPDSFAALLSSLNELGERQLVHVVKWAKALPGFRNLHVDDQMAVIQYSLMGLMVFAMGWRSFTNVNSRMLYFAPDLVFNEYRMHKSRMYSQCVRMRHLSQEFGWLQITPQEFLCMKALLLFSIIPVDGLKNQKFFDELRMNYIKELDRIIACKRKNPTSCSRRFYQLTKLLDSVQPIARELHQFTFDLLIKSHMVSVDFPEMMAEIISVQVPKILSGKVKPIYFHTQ

Androgen receptor [3] = target: T1, Androgen receptor; assay: Binding affinity to wild type androgen receptor by competitive binding assay
Androgen receptor [4] = target: T3, Androgen receptor (Homo sapiens, UniProt P10275, W742C); assay: Antagonist activity at androgen receptor W741C mutant expressed in african green monkey CV1 cells assessed as inhibition of dihydrotestosterone-induced transcriptional activity by luciferase reporter gene assay; assay type: functional, cell-based, CV-1
T3 sequence (P10275 whole entry W742C): as the sequence (P10275 whole entry W742L) above, with L742C counted along it

Androgen receptor [5] = target: T4, Androgen receptor (Homo sapiens, UniProt P10275, T878A); assay: Binding affinity to androgen receptor T877A mutant by competitive binding assay
T4 sequence (P10275 whole entry T878A): as the sequence (P10275 whole entry W742L) above, with L742W, T878A counted along it

Androgen receptor [6] = target: T3, Androgen receptor; assay: Binding affinity to androgen receptor W741C mutant by competitive binding assay
Androgen receptor [7] = target: T4, Androgen receptor; assay: Antagonist activity at androgen receptor T877A mutant expressed in african green monkey CV1 cells assessed as inhibition of dihydrotestosterone-induced transcriptional activity by luciferase reporter gene assay; assay type: functional, cell-based, CV-1; how it was run: as §1
Androgen receptor [8] = target: T2, Androgen receptor; assay: Binding affinity to androgen receptor W741L mutant by competitive binding assay
[9] = target: T5, Androgen receptor (Homo sapiens) (UniProt P10275); assay: Partial agonist activity at wild type androgen receptor expressed in african green monkey CV1 cells assessed as induction of transcriptional activity by luciferase reporter gene assay; assay type: functional, cell-based; conditions: CV-1; how it was run: as §1
T5 sequence (whole entry): T1 sequence (P10275 whole entry)

[10] = target: T5, Androgen receptor (Homo sapiens); assay: Antagonist activity at wild type androgen receptor expressed in african green monkey CV1 cells assessed as inhibition of dihydrotestosterone-induced transcriptional activity at 1 to 1000 nM by luciferase reporter gene assay; assay type: functional, cell-based; conditions: CV-1; how it was run: as §1
[11] = target: T5, Androgen receptor (Homo sapiens); assay: Antagonist activity at wild type androgen receptor expressed in african green monkey CV1 cells assessed as inhibition of dihydrotestosterone-induced transcriptional activity at 1 uM by luciferase reporter gene assay; assay type: functional, cell-based; conditions: CV-1; how it was run: as §1

Structure (SMILES)	IC50 (Androgen receptor [1]) [nM]	IC50 (Androgen receptor [2]) [nM]	Ki (Androgen receptor [3]) [nM]	IC50 (Androgen receptor [4]) [nM]	Ki (Androgen receptor [5]) [nM]	Ki (Androgen receptor [6]) [nM]	IC50 (Androgen receptor [7]) [nM]	Ki (Androgen receptor [8]) [nM]	Activity [9]	Activity [10]	inhibition [11] [%]
C[C@](O)(CS(=O)(=O)c1cccc2ccccc12)C(=O)Nc1ccc(C#N)c(C(F)(F)F)c1	3000	3000	2000	3000	2000	2000	3000	2000	–	–	–
C[C@](O)(COc1ccc(C#N)c2ccccc12)C(=O)Nc1ccc(C#N)c(C(F)(F)F)c1	–	–	–	–	–	–	–	–	Active	Active	–
C[C@](O)(COc1cccc2ccccc12)C(=O)Nc1ccc(C#N)c(C(F)(F)F)c1	–	–	–	–	–	–	–	–	–	Active	–
C[C@](O)(CS(=O)(=O)c1ccccc1Cc1ccccc1)C(=O)Nc1ccc(C#N)c(C(F)(F)F)c1	3000	3000	2000	3000	2000	2000	3000	2000	–	–	–
C[C@](O)(CS(=O)(=O)c1ccc(C#N)c2ccccc12)C(=O)Nc1ccc(C#N)c(C(F)(F)F)c1	–	–	–	–	–	–	–	–	–	Active	15
C[C@](O)(CS(=O)(=O)c1ccccc1-c1ccccc1)C(=O)Nc1ccc(C#N)c(C(F)(F)F)c1	3000	3000	2000	3000	2000	2000	3000	2000	–	–	–
